PMC6088244 (Biochemistry, 2018)
Read-outs that look alike come from different tables or passages of the source. Values belong to the molecule of their own block, whether it stands above or below them.

Key:
PDE4B2B = PDE4B2B (Homo sapiens, UniProt Q07343); assay: PDE enzymatic assay with 3H-cAMP or 3H-cGMP as substrates; format: biochemical; settings: IC50, PDE4B2B (152–528)
How it was run: (§1)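 Recombinant PDE catalytic domains incubated at room temperature for 15 min in 20 mM Tris.HCl pH 7.5, 10 mM MgCl2, 0.5 mM DTT, with 3H-cAMP or 3H-cGMP at 20–40k cpm/assay. Stopped with 0.2 M ZnSO4. Product precipitated with 0.2 N Ba(OH)2. Unreacted substrate in supernatant counted by liquid scintillation. Nine inhibitor concentrations tested. Rolipram served as reference.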

PDE8A1 (480–820) = PDE8A1 (480–820) (Homo sapiens, UniProt O60658); assay: PDE enzymatic assay with 3H-cAMP or 3H-cGMP as substrates; format: biochemical
How it was run: (§2)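 PDE catalytic domains were incubated with 20 mM Tris-HCl pH 7.5, 10 mM MgCl2, 0.5 mM DTT and 3H-cAMP or 3H-cGMP (20–40k cpm/assay) for 15 min at room temperature. The reaction was stopped with 0.2 M ZnSO4, and product was precipitated with 0.2 N Ba(OH)2. Supernatant radioactivity was scintillation-counted. Nine inhibitor concentrations were tested; rolipram was the reference.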

PDE3A1 (665–1141) = PDE3A1 (665–1141) (Homo sapiens, UniProt Q14432); assay: as above; format: biochemical
How it was run: as §2

PDE9A1 (181–506) = PDE9A1 (181–506) (Homo sapiens, UniProt O76083); assay: PDE enzymatic assay with 3H-cAMP or 3H-cGMP as substrates; format: biochemical
How it was run: as §1

PDE11A4 (563–934) = molecular target: T1, PDE11A4 (563–934) (Homo sapiens, UniProt Q9HCR9); assay: PDE enzymatic assay with 3H-cAMP or 3H-cGMP as substrates; format: biochemical
T1 sequence (Q9HCR9 563-933 limits assumed): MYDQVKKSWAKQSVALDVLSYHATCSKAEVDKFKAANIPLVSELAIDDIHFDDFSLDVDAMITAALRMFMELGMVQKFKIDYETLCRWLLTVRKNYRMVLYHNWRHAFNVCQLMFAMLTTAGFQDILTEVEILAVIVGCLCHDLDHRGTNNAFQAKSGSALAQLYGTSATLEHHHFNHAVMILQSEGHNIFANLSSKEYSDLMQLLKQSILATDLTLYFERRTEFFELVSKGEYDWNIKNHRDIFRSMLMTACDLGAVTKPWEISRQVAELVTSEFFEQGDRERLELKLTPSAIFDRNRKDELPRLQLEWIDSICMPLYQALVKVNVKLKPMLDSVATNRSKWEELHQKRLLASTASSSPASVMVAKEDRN
How it was run: as §2

PDE2A3 (580–941) = PDE2A3 (580–941) (Homo sapiens, UniProt O00408); assay: PDE enzymatic assay with 3H-cAMP or 3H-cGMP as substrates; format: biochemical
How it was run: as §1

PDE5A1 (535–860) = PDE5A1 (535–860) (Homo sapiens, UniProt O76074); assay: as above; format: biochemical
How it was run: as §1

PDE7A1 (130–482) = PDE7A1 (130–482) (Homo sapiens, UniProt Q13946); assay: as above; format: biochemical
How it was run: as §1

PDE10A2 (448–789) = PDE10A2 (448–789) (Homo sapiens, UniProt Q9Y233); assay: PDE enzymatic assay with 3H-cAMP or 3H-cGMP as substrates; format: biochemical
How it was run: as §2

mice [1] = assay: Object recognition test; format: in vivo; settings: i.p. 30 min prior to the test; for memory in the object recognition test: Fig. 5A
How it was run: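 Male ICR mice (22–24 g) were housed at 22–23 °C on a 12-h light-dark cycle with free food and water. Test compound, rolipram or vehicle was given i.p. 30 min before testing. Mice were trained to tell a novel from a familiar object with a 24-hour delay. Exploration times (Tn, Tf) were recorded over 3 min. n = 8–9; one-way ANOVA with Dunnett's post hoc test.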

mice [2] = assay: Open-field test; format: in vivo
How it was run: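 Naive male ICR mice received test compound, rolipram or vehicle by i.p. injection. Thirty minutes later each was placed in the centre of an open-field box with its floor divided into 4 identical squares and explored for 5 min. Line crossings (all four paws over the line) and rears were counted. Means ± S.E., n = 8–9; one-way ANOVA with Dunnett's test.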

[3] = Pharmacokinetic properties in mice; format: in vivo; settings: 5 mg/kg
How it was run: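 Male ICR mice were dosed at 5 mg/kg. The stock dosing sample was 10 mg test compound in 10 ml saline containing 1% DMSO, 40% 2-hydroxypropyl-β-cyclodextrin and 6% Solutol HS 15. It was vortexed and sonicated until fully dissolved.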

LPS-induced TNFa release = settings: read-out: IC50 of LPS-induced TNFa release, cited from earlier work
PDE4D = settings: read-out: IC50 against PDE4D; racemic Zl-n-91; cited from earlier work
mice [4] = settings: at the same dose required for producing a memory-enhancing effect; cited from earlier work
[5] = doses of 0.01–0.5 mg/kg, 30 min after injection

Chain of PDE2A3 (580–941) (O00408 580-941): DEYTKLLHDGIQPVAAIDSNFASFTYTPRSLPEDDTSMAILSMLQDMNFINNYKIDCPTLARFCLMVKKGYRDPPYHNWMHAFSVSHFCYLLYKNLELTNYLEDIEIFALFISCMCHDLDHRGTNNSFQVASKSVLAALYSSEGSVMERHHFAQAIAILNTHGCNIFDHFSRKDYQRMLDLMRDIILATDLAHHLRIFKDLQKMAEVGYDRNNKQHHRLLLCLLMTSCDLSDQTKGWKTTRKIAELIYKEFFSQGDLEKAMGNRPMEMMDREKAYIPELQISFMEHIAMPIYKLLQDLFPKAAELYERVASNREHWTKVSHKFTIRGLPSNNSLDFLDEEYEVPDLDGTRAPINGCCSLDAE
Chain of PDE4B2B (Q07343 324-700): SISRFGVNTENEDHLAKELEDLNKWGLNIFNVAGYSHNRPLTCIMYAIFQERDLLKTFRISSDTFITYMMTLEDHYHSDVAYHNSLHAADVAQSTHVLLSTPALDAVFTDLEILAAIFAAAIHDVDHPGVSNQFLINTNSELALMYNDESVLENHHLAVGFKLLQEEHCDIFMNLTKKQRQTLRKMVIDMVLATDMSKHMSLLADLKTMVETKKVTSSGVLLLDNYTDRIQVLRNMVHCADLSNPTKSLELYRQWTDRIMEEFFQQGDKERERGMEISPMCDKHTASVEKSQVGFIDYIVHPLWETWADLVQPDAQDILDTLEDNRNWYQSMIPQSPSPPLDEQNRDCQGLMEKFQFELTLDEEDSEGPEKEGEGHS
Chain of PDE8A1 (480–820) (O60658 480-820): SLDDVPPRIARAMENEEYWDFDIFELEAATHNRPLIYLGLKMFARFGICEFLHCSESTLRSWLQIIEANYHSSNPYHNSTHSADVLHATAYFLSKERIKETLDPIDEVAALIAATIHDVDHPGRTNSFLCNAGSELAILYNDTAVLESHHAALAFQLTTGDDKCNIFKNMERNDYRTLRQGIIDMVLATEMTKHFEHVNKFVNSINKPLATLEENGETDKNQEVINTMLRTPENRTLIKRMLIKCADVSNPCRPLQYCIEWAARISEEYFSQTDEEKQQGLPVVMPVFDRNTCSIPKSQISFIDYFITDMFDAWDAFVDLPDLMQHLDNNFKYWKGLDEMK
Chain of PDE3A1 (665–1141) (Q14432 665-1141): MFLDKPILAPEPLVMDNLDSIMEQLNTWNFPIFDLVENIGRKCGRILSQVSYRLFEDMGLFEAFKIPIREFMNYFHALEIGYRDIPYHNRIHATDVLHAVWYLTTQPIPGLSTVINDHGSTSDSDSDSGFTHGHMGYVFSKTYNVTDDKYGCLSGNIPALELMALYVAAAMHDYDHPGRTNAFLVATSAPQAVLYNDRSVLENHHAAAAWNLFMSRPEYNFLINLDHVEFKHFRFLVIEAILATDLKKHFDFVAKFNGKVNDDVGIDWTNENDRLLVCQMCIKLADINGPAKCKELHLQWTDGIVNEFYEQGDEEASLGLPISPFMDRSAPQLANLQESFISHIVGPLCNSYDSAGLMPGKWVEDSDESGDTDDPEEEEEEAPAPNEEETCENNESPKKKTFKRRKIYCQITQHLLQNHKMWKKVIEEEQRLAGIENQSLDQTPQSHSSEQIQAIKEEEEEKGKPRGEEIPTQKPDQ
Chain of PDE9A1 (181–506) (O76083 241-566): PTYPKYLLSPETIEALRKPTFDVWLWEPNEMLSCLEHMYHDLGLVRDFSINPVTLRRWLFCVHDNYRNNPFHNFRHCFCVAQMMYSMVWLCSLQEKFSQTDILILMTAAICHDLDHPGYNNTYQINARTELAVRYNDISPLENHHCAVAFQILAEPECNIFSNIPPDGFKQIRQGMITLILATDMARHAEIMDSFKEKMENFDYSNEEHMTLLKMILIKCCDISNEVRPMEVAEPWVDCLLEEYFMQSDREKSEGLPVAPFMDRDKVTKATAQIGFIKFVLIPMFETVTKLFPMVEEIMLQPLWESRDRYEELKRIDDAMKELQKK
Chain of PDE10A2 (448–789) (Q9Y233 714-1055): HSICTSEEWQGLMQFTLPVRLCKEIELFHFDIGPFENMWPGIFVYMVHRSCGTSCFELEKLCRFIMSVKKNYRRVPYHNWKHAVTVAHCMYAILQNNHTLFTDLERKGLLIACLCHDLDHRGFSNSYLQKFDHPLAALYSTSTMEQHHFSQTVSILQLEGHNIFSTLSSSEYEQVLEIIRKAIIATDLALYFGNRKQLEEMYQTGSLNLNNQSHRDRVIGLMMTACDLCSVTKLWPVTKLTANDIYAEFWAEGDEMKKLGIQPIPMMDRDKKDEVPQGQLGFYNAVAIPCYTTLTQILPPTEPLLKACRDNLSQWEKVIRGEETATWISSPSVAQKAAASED
Chain of PDE7A1 (130–482) (Q13946 130-482): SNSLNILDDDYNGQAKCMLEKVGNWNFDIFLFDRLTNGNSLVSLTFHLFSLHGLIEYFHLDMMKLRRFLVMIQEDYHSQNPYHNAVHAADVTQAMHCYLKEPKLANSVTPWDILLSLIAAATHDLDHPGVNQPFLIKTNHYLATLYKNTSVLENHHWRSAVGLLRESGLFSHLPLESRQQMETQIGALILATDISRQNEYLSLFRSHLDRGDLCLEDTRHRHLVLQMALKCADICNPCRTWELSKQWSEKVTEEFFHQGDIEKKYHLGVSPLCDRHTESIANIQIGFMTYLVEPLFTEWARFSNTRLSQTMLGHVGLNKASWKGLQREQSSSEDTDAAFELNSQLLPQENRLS

- IC50 (PDE4B2B): 0.02 ± 0.004 µM
- IC50 (PDE8A1 (480–820)): 8.6 ± 0.7 µM
- IC50 (PDE3A1 (665–1141)): 46 ± 3 µM
- IC50 (PDE9A1 (181–506)): 84 ± 10 µM
- IC50 (PDE11A4 (563–934)): 23 ± 4 µM
- IC50 (PDE2A3 (580–941)): 83 ± 12 µM
- IC50 (PDE5A1 (535–860)): 130 ± 23 µM
- IC50 (PDE7A1 (130–482)): 17 ± 3 µM
- IC50 (PDE10A2 (448–789)): 16 ± 1 µM
SMILES: CC(C)CC(=O)c1ccc(OC(F)F)c(O[C@H]2CCOC2)c1 [(S)-Zl-n-91, 1-(4-(difluoromethoxy)-3-((tetrahydrofuran-3-yl)oxy)phenyl)-3-methylbutan-1-one]

- locomotor activity (mice [2]): not altered
- line crossings (mice [2]; [5]): altered neither
- rears (mice [2]; [5]): altered neither
- CL(F) ([3]; PO, male mice): 342 mL/min/kg
- F (bioavailability) ([3]; PO, male mice): 33.3%
- AUC ([3]; male, ICR, mouse, plasma, iv): 728 ng·h/mL
- AUC(0-t) ([3]; male, ICR, mouse, plasma, iv): 725 ng·h/mL
- C0 ([3]; male, ICR, mouse, plasma, iv): 6030 ng/mL
- MRT inf ([3]; male, ICR, mouse, plasma, iv): 20.4 min
- Vd ([3]; male, ICR, mouse, plasma, iv): 2.31 L/kg
- clearance ([3]; male, ICR, mouse, plasma, iv): 115 mL/min/kg
- half-life ([3]; male, ICR, mouse, plasma, iv): 37.2 min
- AUC ([3]; male, ICR, mouse, plasma, po): 244 ng·h/mL
- AUC(0-t) ([3]; male, ICR, mouse, plasma, po): 241 ng·h/mL
- Cmax ([3]; male, ICR, mouse, plasma, po): 96.5 ng/mL
- Tmax ([3]; male, ICR, mouse, plasma, po): 120 min
- Vd/F ([3]; male, ICR, mouse, plasma, po): 39.9 L/kg
- half-life ([3]; male, ICR, mouse, plasma, po): 81 min
SMILES: CC(C)CC(=O)c1ccc(OC(F)F)c(OC2CCOC2)c1 (centres unmarked) [Zl-n-91, 1-(4-(difluoromethoxy)-3-((tetrahydrofuran-3-yl)oxy)phenyl)-3-methylbutan-1-one]
- memory in the object recognition test (mice [1]): enhanced memory
- sedation (mice [2]; dose of 0.5 mg/kg): does not produce sedation
- IC50 (LPS-induced TNFa release; whole blood cell): 0.04 µM
- IC50 (PDE4D): 0.026 µM

SMILES: COc1ccc([C@]2(C#N)CC[C@@H](C(=O)O)CC2)cc1OC1CCCC1 [cilomilast, reference compound]
- IC50 (LPS-induced TNFa release; whole blood): > 10 µM

SMILES: COc1ccc(C2CNC(=O)C2)cc1OC1CCCC1 (centres unmarked) [rolipram]
- locomotor activity (mice [4]): decreased locomotor activity
- increase of discrimination ratio (Tn-Tf)/(Tn+Tf) (mice [1]; 0.3 mg/kg, versus vehicle): about 4 times
- memory in the object recognition test (mice [1]): enhanced memory
